Hits are enriched below; roughly 2.3% of the tested compounds scored in any of these assays.
TRPC6 inh – mouse TRPC6 channel inhibition. Q61143. HEK293-TRPC6, membrane potential dye, ACh-evoked depolarization; hits give low values. B-score at 10 µM. 310,000 tested, 1.1% active. AID 2553;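 active = B-score under library mean minus 3 SD, initial fluorescence not abnormally high, positive integrated signal ratio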;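 note: B-score derived from integrated fluorescence ratio over the kinetic read; more negative B-score means stronger inhibition of depolarization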
Target sequence (Q61143 whole entry, looked up): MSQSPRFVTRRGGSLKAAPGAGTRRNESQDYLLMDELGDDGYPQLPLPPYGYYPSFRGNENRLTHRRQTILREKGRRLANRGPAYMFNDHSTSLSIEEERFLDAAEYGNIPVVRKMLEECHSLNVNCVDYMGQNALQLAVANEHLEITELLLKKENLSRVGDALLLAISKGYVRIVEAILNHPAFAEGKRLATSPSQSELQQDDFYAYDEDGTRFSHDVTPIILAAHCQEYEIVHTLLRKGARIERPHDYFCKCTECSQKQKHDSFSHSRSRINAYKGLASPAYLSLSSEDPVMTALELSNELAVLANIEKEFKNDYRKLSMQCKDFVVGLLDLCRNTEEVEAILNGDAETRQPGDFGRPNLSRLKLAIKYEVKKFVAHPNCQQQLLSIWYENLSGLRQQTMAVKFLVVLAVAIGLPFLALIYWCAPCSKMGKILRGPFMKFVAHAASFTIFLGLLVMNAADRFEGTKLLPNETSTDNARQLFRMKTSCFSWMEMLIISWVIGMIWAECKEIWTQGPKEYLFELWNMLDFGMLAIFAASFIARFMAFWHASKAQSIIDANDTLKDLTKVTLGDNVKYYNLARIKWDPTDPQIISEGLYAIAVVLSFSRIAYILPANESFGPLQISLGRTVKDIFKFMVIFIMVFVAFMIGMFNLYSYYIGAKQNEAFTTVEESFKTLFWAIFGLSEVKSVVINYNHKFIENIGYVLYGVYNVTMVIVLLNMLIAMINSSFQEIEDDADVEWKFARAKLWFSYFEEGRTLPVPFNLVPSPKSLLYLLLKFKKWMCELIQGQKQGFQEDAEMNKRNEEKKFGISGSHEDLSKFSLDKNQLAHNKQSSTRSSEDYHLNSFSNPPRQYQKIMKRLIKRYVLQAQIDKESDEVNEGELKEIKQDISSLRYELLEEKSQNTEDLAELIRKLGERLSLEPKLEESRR
TRPC4 act – TRPC4 (mouse) channel activation; Q9QUQ5; HEK293 TRPC4beta/mu-opioid, Fluo4 calcium fluorescence; hits give high values; B-score at 10 µM; 310,000 tested, 0.49% active;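 active = B-score above 5 SD of library B-scores, and initial fluorescence ratio not above library mean plus 5 SD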;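 note: positive B-score marks a calcium rise read as TRPC4 activation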
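Assay system: HEK293 stable line with TRPC4beta plus mu-opioid receptor. Times: dye 45 min RT, read 110 s. Measured by: kinetic Fluo4 calcium fluorescence. Measure: B score of integrated ratio. Controls: assay buffer as low control, maximal DAMGO as high control.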
TRPC4 potent – TRPC4 (mouse) allosteric potentiation; Q9QUQ5; HEK293 TRPC4beta/mu-opioid, DAMGO EC20, Fluo-4 Ca2+ flux; hits give high values; B-score at 10 µM; 310,000 tested, 0.42% active; AID 2227;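 active = B-score of calcium response area above 5 SD of library B-scores, with initial fluorescence ratio within 5 SD of library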;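 note: B-score of integrated fluorescence ratio over time as area under calcium response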
TRPC6 activator – mouse TRPC6 channel activation; AID 2550; Q61143; 310,000 tested, 0.13% active; B-score at 10 µM; HEK293-TRPC6 membrane potential dye fluorescence; hits give high values;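 active = B-score of the integrated fluorescence ratio above library mean plus 3 SD, and starting fluorescence ratio within library mean plus 5 SD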;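 note: higher score means more depolarization so channel activation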
TRPC4 inh – blocks the mouse TRPC4 cation channel; 300,000 tested, 0.39% active; HEK293 TRPC4beta/mu-opioid, DAMGO-evoked Fluo4 calcium flux; hits give low values; Q9QUQ5; B-score at 10 µM;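 active = B-score over 3 SD under the library average, no early fluorescence shift, positive overall ratio signal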
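test system = HEK293 cells with stable TRPC4beta plus mu-opioid receptor expression | detection = Fluo4 Ca2+ flux fluorescence | read-out = integrated fluorescence ratio relative to baseline, converted to per-well B score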
TRPC4 spec 2 – second selectivity test of TRPC6 inhibitors: effect on mouse TRPC4. AID 2776. inhibition, % at 10 µM. shares compounds with TRPC6 inh. HEK293 TRPC4/MOR, membrane potential dye fluorescence; channel activated by saturating DAMGO dose. 920 tested, 42% active;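 active = compounds whose fluorescence signal differed from control wells by over 3 SD, either direction, in both duplicate plates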
TRPC4 spec – tests whether TRPC6 inhibitors also affect mouse TRPC4. shares compounds with TRPC6 inh. HEK293 TRPC4/mu-opioid, membrane potential fluorescence. activity change, negative = inhibition, % at 10 µM. 920 tested, 61% active;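 active = rise or fall in signal beyond 3 SD of buffer-only wells in both replicate plates, either sign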;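 note: integrated kinetic ratio of fluorescence range over baseline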
HEK293 MPD ctr 2-1 – second counter-screen for TRPC6 inhibitors: parental HEK293 cells | shares compounds with TRPC6 inh | AID 2779 | 920 tested, 31% active | parental HEK293 membrane potential dye fluorescence; maximal acetylcholine challenge after compound addition | signal change vs control, % at 10 µM;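 active = membrane potential signal moving either way by over 3 SD of the maximum-effect control, in both duplicate plates, meaning non-specific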
HEK293 MPD ctr-1 – parental HEK293 nonspecific activity of TRPC6 inhibitors; shares compounds with TRPC6 inh; parental HEK293 membrane potential dye fluorescence; membrane potential signal change, % at 10 µM; 920 tested, 60% active;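 active = membrane potential signal shifting up or down by more than 3 SD of buffer-only wells, on both duplicate plates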
HEK293 MPD ctr-2 – checks TRPC6 modulator effects in parental HEK293 cells; membrane potential dye fluorescence; shares compounds with TRPC6 inh; 2,400 tested, 51% active; membrane potential signal change, % at 10 µM;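 active = membrane potential signal moves up or down beyond 5 SD from buffer-only wells, on both duplicate plates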
HEK293 MPD ctr 2-2 – second counter-screen for TRPC6 modulators: effect in parental HEK293 cells. shares compounds with TRPC6 inh. membrane potential dye fluorescence; after compound, maximal acetylcholine stimulation. inhibition, % at 10 µM. 2,400 tested, 14% active. AID 488926;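 active = membrane potential signal drops by more than 5 SD from the mean control signal, in both duplicate plates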;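 note: plate controls were acetylcholine ECmax control wells for no effect and buffer only wells for full effect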
TRPC4/MOR mod – mouse TRPC4 off-target activity of TRPC6 modulators; shares compounds with TRPC6 inh; AID 488927; HEK293 TRPC4/mu-opioid, membrane potential fluorescence; percent change from control (negative = decrease, positive = increase), % at 10 µM; 2,400 tested, 69% active;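 active = membrane potential signal moved up or down beyond 5 SD of buffer control wells, in both duplicate plates, actives on both sides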;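 note: plate controls were assay buffer wells for no effect and DAMGO maximal-effect wells for full effect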
TRPC4 ctr inh 2 – second check of whether TRPC6 modulators also affect mouse TRPC4; shares compounds with TRPC6 inh; HEK293 TRPC4/mu-opioid, membrane potential dye fluorescence; stimulated with maximal-effect DAMGO; 2,400 tested, 55% active; AID 488928; inhibition, % at 10 µM;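 active = drop in membrane potential signal beyond 5 SD of the control wells in both duplicate plates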;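 note: TRPC4 counter screen for TRPC6 hits run under conditions tuned for TRPC6 not TRPC4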
TRPC6 inh conf – confirmation of mouse TRPC6 inhibitors; HEK293-TRPC6, membrane potential dye, ACh-evoked depolarization; AID 488960; inhibition, % at 10 µM; 3,300 tested, 43% active; shares compounds with TRPC6 inh;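 active = fluorescence ratio falls more than 5 SD below the full-stimulation control mean, in both duplicate runs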;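 note: integrated fluorescence ratio of peak minus minimum over baseline after agonist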
TRPC6 act confirm – mouse TRPC6 activator confirmation | shares compounds with TRPC6 inh | HEK293-TRPC6 membrane potential dye fluorescence, FDSS | activation, % at 10 µM | 2,800 tested, 11% active | AID 488961;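 active = ratio signal rise beyond 5 SD above unstimulated control wells' mean, seen in both duplicate runs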;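 note: plate controls were buffer EC0 wells for no effect and acetylcholine ECmax response for full effect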
* marks the source's active call; other numbers are inactive results; i = inactive; . = no result shown.

SMILES	TRPC6 inh	TRPC4 act	TRPC4 potent	TRPC6 activator	TRPC4 inh	HEK293 MPD ctr-2	HEK293 MPD ctr 2-2	TRPC4/MOR mod	TRPC4 ctr inh 2	TRPC6 inh conf	TRPC6 act confirm	others
Cc1cc(NCc2ccccc2)c2ccccc2n1	i	i	i	i	i	.	.	.	.	.	.
Cc1ccc(C(=O)Nc2cccc(C(=O)N/N=C/c3ccc(F)cc3)c2)cc1	-5.96*	i	i	i	i	i	i	i	i	i	i
Cc1ccc(NS(=O)(=O)c2ccc(-c3csc(C)n3)s2)c(C)c1	i	i	i	i	i	.	.	.	.	.	.
CCOC(=O)c1c(CNc2ccncc2)n(C)c2cc(Br)c(O)cc12	-8.35*	i	i	i	i	.	.	.	.	59.9%*	i	TRPC4 spec 2=70.0%*;TRPC4 spec=-26.7%*;HEK293 MPD ctr 2-1=-45.5%*;HEK293 MPD ctr-1=-370.0%*
CN1CCN(NC(=O)c2cccc(S(=O)(=O)N3CCCCCC3)c2)CC1	i	i	i	i	i	.	.	.	.	.	.
COC(=O)c1c(N)n(CCCN2CCOCC2)c2nc3ccccc3nc12	-5.08*	i	i	i	i	-72.0%*	i	-16.5%*	i	i	i
CN1CCCC(OC(=O)c2ccc(C#N)cc2)C1 (stereo not drawn)	i	i	i	i	i	.	.	.	.	.	.
COc1cc([N+](=O)[O-])ccc1NC(=S)NC(=O)CC(C)(C)C	i	i	i	i	i	.	.	.	.	.	.
O=C(O/N=C/c1ccc(Br)cc1)c1ccc(F)cc1	i	i	i	i	i	.	.	.	.	.	.
CCn1cc(CN2CCC(n3nccc3NC(=O)CCOc3ccccc3)CC2)c(C)n1	i	i	i	i	i	.	.	.	.	.	.
O=C(C1CC1)N1CCCC(c2ccc(Cl)cc2)=N1	-6.95*	i	i	i	i	.	.	.	.	i	.	TRPC4 spec 2=i;TRPC4 spec=9.6%*;HEK293 MPD ctr 2-1=i;HEK293 MPD ctr-1=5.5%*
CCn1nnc(-c2ccc(N)cc2)n1	i	i	i	i	i	.	.	.	.	.	.
Cn1c(CNc2ccc(Cl)cc2)nnc1SCCN1CCCCC1	-5.14*	i	i	i	i	i	i	17.5%*	38.0%*	i	i
Cc1ccc(C(C)(C)C)c(OCCCn2ccnc2)c1	i	i	i	i	i	.	.	.	.	.	.
O=C(NC1CCCCC1)C(c1ccc(F)cc1)N(Cc1ccco1)C(=O)Cn1nnc2ccccc21 (stereo not drawn)	i	i	i	i	i	.	.	.	.	.	.
COc1cccc(/C=N/NC(=O)c2cnn(-c3ccccc3)c2N)c1	i	i	i	i	i	.	.	.	.	.	.
CN1CC(=O)N/C1=N\C(=O)Nc1ccc(O)cc1	i	i	i	i	i	.	.	.	.	.	.
CCCCN(C)CCCNC(=O)c1cn(C)c2ccc(S(=O)(=O)N(C)C3CCCCC3)cc2c1=O	i	i	i	i	i	.	.	.	.	.	.
COc1ccc2c(C)c(CC(=O)N3CCN(C(=O)C4COc5ccccc5O4)CC3)c(=O)oc2c1 (stereo not drawn)	-5.33*	i	i	i	i	238.5%*	i	43.5%*	i	i	.
O=C(CCCOc1ccc(Cl)cc1Cl)N1CCN(c2ccccn2)CC1	-9.34*	i	i	i	i	.	.	.	.	i	.	TRPC4 spec 2=i;TRPC4 spec=0.1%*;HEK293 MPD ctr 2-1=i;HEK293 MPD ctr-1=1.5%*
Cc1ccc(S(=O)(=O)Nc2ccc3c(c2)nc(CCN2CCCCC2)n3C)cc1	i	i	i	i	i	.	.	.	.	.	.
N#Cc1ccccc1NC(=O)CNc1ccccc1N1CCCCC1	i	i	i	i	i	.	.	.	.	.	.
CCOC(=O)C1CCCN(C(=O)c2cc3c(C)nc4ccccc4c3o2)C1 (stereo not drawn)	-6.86*	i	i	i	i	.	.	.	.	61.1%*	i	TRPC4 spec 2=i;TRPC4 spec=4.0%*;HEK293 MPD ctr 2-1=i;HEK293 MPD ctr-1=3.1%*
CCN1CCN(c2cc(C)c3cc(NC(=O)CCC(=O)N4CCN(c5ccccc5)CC4)ccc3n2)CC1	i	i	i	i	i	.	.	.	.	.	.
O=C(Cn1nnc(-c2cccs2)n1)NCCc1ccccc1	i	i	i	i	i	.	.	.	.	.	.
SMILES	TRPC6 inh	TRPC4 act	TRPC4 potent	TRPC6 activator	TRPC4 inh	HEK293 MPD ctr-2	HEK293 MPD ctr 2-2	TRPC4/MOR mod	TRPC4 ctr inh 2	TRPC6 inh conf	TRPC6 act confirm	others
N#Cc1c(Cl)nsc1NC(=O)c1ccccc1	-5.29*	i	i	i	i	255.5%*	i	101.0%*	79.5%*	71.0%*	.
CCc1nc2ccc(F)cc2c(C(=O)NC2CCCCC2C)c1C (stereo not drawn)	i	i	i	14*	i	428.5%*	i	86.0%*	43.5%*	.	171.0%*
COc1ccc(-c2cc(=Nc3ccc(C)cc3)c3ccccc3o2)cc1	-8.77*	i	i	i	i	.	.	.	.	i	i	TRPC4 spec 2=i;TRPC4 spec=-11.9%*;HEK293 MPD ctr 2-1=i;HEK293 MPD ctr-1=i
Cn1c2ccc(F)cc2c2nnc(SCCN3CCCCC3)nc21	-7.39*	i	i	i	i	.	.	.	.	i	i	TRPC4 spec 2=76.5%*;TRPC4 spec=-12.5%*;HEK293 MPD ctr 2-1=16.5%*;HEK293 MPD ctr-1=-203.5%*
CC(C)(Oc1ccc(Cl)cc1)C(=O)NCC(c1cccs1)N1CCOCC1 (stereo not drawn)	i	i	i	i	i	.	.	.	.	.	.
CCOC(=S)SCC(=O)N1CCc2cc(OC)ccc2C1C1C(=O)CCCC1=O (stereo not drawn)	i	i	i	i	i	.	.	.	.	.	.
COc1ccc(OC)c(S(=O)(=O)N2CCC(C(=O)N3CCCCCC3)CC2)c1	i	i	i	i	i	.	.	.	.	.	.

Screens: PubChem, Johns Hopkins Ion Channel Center
